Consider 21 molecules from ChEMBL document CHEMBL1926665, “Anti-AIDS agents 85. Design, synthesis, and evaluation of 1R,2R-dicamphanoyl-3,3-dimethyldihydropyrano-[2,3-c]xanthen-7(1H)-one (DCX) derivatives as novel anti-HIV agents” (Eur J Med Chem, 2012).

pEC50: −log10 of the molar value.

Series [1] in a line: Selectivity index, ratio of CC50 for human TZM-bl cells to EC50 for drug-resistance HIV1 RTMDR1 infected in human TZM-bl cells. Format: toxicity, cell-based. To be noted: read-out: Ratio CC50/EC50. The method, boiled down:
(§1)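 Selectivity index is CC50 ÷ EC50. CC50 came from the CytoTox-Glo cytotoxicity kit run per the maker's protocol in TZM-bl cells. EC50 came from the 48 h single-round TZM-bl luciferase infection assay (200 TCID50 virus, eight four-fold dilutions) against the NL4-3 or RTMDR1 strain. Values are averaged from at least three independent experiments.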

Series [2] in a line: Selectivity index, ratio of CC50 for human TZM-bl cells to EC50 for wild type HIV1 NL4-3 infected in human TZM-bl cells. The class given is toxicity, cell-based. To be noted: read-out: Ratio CC50/EC50. The method, boiled down: as §1
Series [3] can be described thus: Cytotoxicity against human TZM-bl cells by CytoTox-Glo assay. Format: cell-based.
Series [4] deals with Human immunodeficiency virus 1. The series can be described thus: Antiviral activity against wild type HIV1 NL4-3 infected in human TZM-bl cells after 48 hrs by luciferase reporter gene assay. The class given is functional, organism-based. To be noted: Human immunodeficiency virus 1, NL4-3, TZM-bl. The method, boiled down:
(§2)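 Single-round infection of TZM-bl cells (NL4-3 or RTMDR1 strain), with luciferase reporter read-out. Virus at 200 TCID50 was mixed with eight four-fold serial dilutions of sample in growth medium, then incubated 48 h. Luciferase was read by luminometer. EC50 is the concentration giving a 50% drop in RLU versus virus control after background subtraction. Values are means of at least three independent experiments.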
A general note: In a reporter assay the amount or activity of a reporter protein is the signal.

For series [5], the system named is Human immunodeficiency virus 1. Description: Ratio of 2-EDCP EC50 to compound EC50 for wild type HIV1 NL4-3 infected in human TZM-bl cells. The class given is functional.
In series [6] the test system is Human immunodeficiency virus 1. The series can be described thus: Antiviral activity against drug-resistance HIV1 RTMDR1 infected in human TZM-bl cells after 48 hrs by luciferase reporter gene assay. Format: functional, organism-based. To be noted: Human immunodeficiency virus 1, RTMDR1, TZM-bl. The method, boiled down: as §2
Series [7] concerns Human immunodeficiency virus 1. Description: Antiviral activity against wild type HIV1. The class given is functional, organism-based.
Series [8] deals with Human immunodeficiency virus 1. The series can be described thus: Antiviral activity against drug-resistance HIV1. The class given is functional, organism-based.

By CC50 is commonly meant the concentration at which the toxic effect on the cells reaches its halfway point. What is called pEC50 is the EC50 on a negative log10 scale, so that one unit is a factor of ten. A low value points to a high EC50. For the molecule `COc1cc2c(c3oc4ccccc4c(=O)c13)[C@@H](OC(=O)C13CCC(C)(C(=O)O1)C3(C)C)[C@@H](OC(=O)C13CCC(C)(C(=O)O1)C3(C)C)C(C)(C)O2` (stereo partly drawn), the selectivity ratio in series [1] is greater than 193; in series [2] it was greater than 227. The CC50 in series [3] is greater than 14.3 µM. Further, the figures for the pEC50 in series [4] and in series [6] were 7.20 and 7.13, respectively. The “Ratio EC50” value in series [5] was 1.5.
In the case of `COc1cc2c(c3oc4ccc(F)cc4c(=O)c13)[C@@H](OC(=O)C13CCC(C)(C(=O)O1)C3(C)C)[C@@H](OC(=O)C13CCC(C)(C(=O)O1)C3(C)C)C(C)(C)O2` (stereo partly drawn), the selectivity ratio was 162 in series [1] and 260 in series [2]. Besides, in series [3], the CC50 amounted to 26 µM. The pEC50 is 7.00 in series [4] and 6.80 in series [6].
As for `COc1cccc2oc3c4c(cc(OC)c3c(=O)c12)OC(C)(C)[C@H](OC(=O)C12CCC(C)(C(=O)O1)C2(C)C)[C@@H]4OC(=O)C12CCC(C)(C(=O)O1)C2(C)C` (stereo partly drawn), the selectivity ratio in series [2] was 6.83. Besides, in series [3], half-maximal cytotoxicity (CC50) was put at 11.6 µM. The pEC50 in series [4] was 5.77.
With `CCc1cc(=O)c2ccc3c(c2o1)[C@@H](OC(=O)C12CCC(C)(C(=O)O1)C2(C)C)[C@@H](OC(=O)C12CCC(C)(C(=O)O1)C2(C)C)C(C)(C)O3` (stereo partly drawn), the pEC50 was 7.15 in series [7], 7.05 in series [4], 6.96 in series [8] and 6.96 in series [6]. For the same molecule, the selectivity ratio in series [1] is 110; in series [2], 136. The same molecule returned a CC50 in series [3] of 12.1 µM.
Take `COc1cc2c(c3oc4cc(C#N)ccc4c(=O)c13)[C@@H](OC(=O)C13CCC(C)(C(=O)O1)C3(C)C)[C@@H](OC(=O)C13CCC(C)(C(=O)O1)C3(C)C)C(C)(C)O2` (stereo partly drawn): the selectivity ratio in series [2] is 45.4. This molecule showed a CC50 in series [3] of 9.08 µM. The molecule also had a pEC50 in series [4] of 6.70.
With `COc1cc2c(c3oc4cccc(O)c4c(=O)c13)[C@@H](OC(=O)C13CCC(C)(C(=O)O1)C3(C)C)[C@@H](OC(=O)C13CCC(C)(C(=O)O1)C3(C)C)C(C)(C)O2` (stereo partly drawn), the selectivity ratio in series [2] turned out to be 24.5. In series [3], this molecule registered a CC50 of 8.1 µM. In addition, the pEC50 in series [4] is 6.48.
`CC1(C)Oc2ccc3c(=O)c4ccccc4oc3c2[C@@H](OC(=O)C23CCC(C)(C(=O)O2)C3(C)C)[C@H]1OC(=O)C12CCC(C)(C(=O)O1)C2(C)C` (stereo partly drawn): the results for the selectivity ratio in series [1] and in series [2] were greater than 54.6 and greater than 96.8, respectively. Also, the CC50 in series [3] was greater than 29.8 µM. Also, the pEC50 in series [4] is 6.51; in series [6] it was 6.26.
As to `COc1cc2c(c3oc4c(F)cccc4c(=O)c13)[C@@H](OC(=O)C13CCC(C)(C(=O)O1)C3(C)C)[C@@H](OC(=O)C13CCC(C)(C(=O)O1)C3(C)C)C(C)(C)O2` (stereo partly drawn), the selectivity ratio in series [2] stood at 33.9. This molecule also yielded a CC50 in series [3] of 7.8 µM. This molecule gave a pEC50 in series [4] of 6.64.
Regarding `COc1cc2c(c3oc4ccc(C#N)cc4c(=O)c13)[C@@H](OC(=O)C13CCC(C)(C(=O)O1)C3(C)C)[C@@H](OC(=O)C13CCC(C)(C(=O)O1)C3(C)C)C(C)(C)O2` (stereo partly drawn), the selectivity ratio in series [2] is greater than 47.8. The same molecule returned a CC50 in series [3] greater than 13.8 µM. This molecule had a pEC50 in series [4] of 6.54.
For `COc1cc(C)c2c(=O)c3c(OC)cc4c(c3oc2c1)[C@@H](OC(=O)C12CCC(C)(C(=O)O1)C2(C)C)[C@@H](OC(=O)C12CCC(C)(C(=O)O1)C2(C)C)C(C)(C)O4` (stereo partly drawn), in that order: greater than 192, greater than 26.8 µM and 6.85.
On to `COc1cc2c(c3oc4cccc(F)c4c(=O)c13)[C@@H](OC(=O)C13CCC(C)(C(=O)O1)C3(C)C)[C@@H](OC(=O)C13CCC(C)(C(=O)O1)C3(C)C)C(C)(C)O2` (stereo partly drawn), for which the selectivity ratio in series [1] is greater than 214; in series [2], greater than 224. Also, in series [3], the CC50 is greater than 13.9 µM. Besides, the results for the pEC50 in series [4] and in series [6] were 7.21 and 7.19, respectively.
The matching figures for `COc1cc2c(c3oc4ccc(C)cc4c(=O)c13)[C@@H](OC(=O)C13CCC(C)(C(=O)O1)C3(C)C)[C@@H](OC(=O)C13CCC(C)(C(=O)O1)C3(C)C)C(C)(C)O2` (stereo partly drawn): 141, 175, 11.4 µM, 7.19 and 7.09.
For the molecule `COc1ccc2oc3c4c(cc(OC)c3c(=O)c2c1)OC(C)(C)[C@H](OC(=O)C12CCC(C)(C(=O)O1)C2(C)C)[C@@H]4OC(=O)C12CCC(C)(C(=O)O1)C2(C)C` (stereo partly drawn), the values for the selectivity ratio in series [1] and in series [2] were 25.7 and 88.8, respectively. This molecule also returned a CC50 in series [3] of 10.8 µM. Moreover, the pEC50 in series [4] was 6.92; in series [6], 6.38.
For `COc1cc2c(c3oc4cc(C)ccc4c(=O)c13)[C@@H](OC(=O)C13CCC(C)(C(=O)O1)C3(C)C)[C@@H](OC(=O)C13CCC(C)(C(=O)O1)C3(C)C)C(C)(C)O2` (stereo partly drawn), in that order: greater than 38.6, greater than 147, greater than 14 µM, 7.02 and 6.44.
Regarding `COc1cc2c(c3oc4ccc(CBr)cc4c(=O)c13)[C@@H](OC(=O)C13CCC(C)(C(=O)O1)C3(C)C)[C@@H](OC(=O)C13CCC(C)(C(=O)O1)C3(C)C)C(C)(C)O2` (stereo partly drawn), the selectivity ratio in series [2] is greater than 5.55. The same molecule registered a CC50 in series [3] greater than 25.2 µM. The pEC50 in series [4] is 5.34.
Take `COc1cc2c(c3oc4cccc(C)c4c(=O)c13)[C@@H](OC(=O)C13CCC(C)(C(=O)O1)C3(C)C)[C@@H](OC(=O)C13CCC(C)(C(=O)O1)C3(C)C)C(C)(C)O2` (stereo partly drawn): the selectivity ratio in series [1] stood at 31.4; in series [2] it was 77.3. For the same molecule, the CC50 in series [3] is 11.6 µM. Further, the pEC50 in series [4] was 6.82; in series [6], 6.43.
Take `Cc1cc(=O)c2c(C)cc3c(c2o1)[C@@H](OC(=O)C12CCC(C)(C(=O)O1)C2(C)C)[C@@H](OC(=O)C12CCC(C)(C(=O)O1)C2(C)C)C(C)(C)O3` (stereo partly drawn): the pEC50 is 7.44 in series [7] and 6.31 in series [8].
Turning to `COc1ccc2c(=O)c3c(OC)cc4c(c3oc2c1)[C@@H](OC(=O)C12CCC(C)(C(=O)O1)C2(C)C)[C@@H](OC(=O)C12CCC(C)(C(=O)O1)C2(C)C)C(C)(C)O4` (stereo partly drawn), in series [2], the selectivity ratio is greater than 37.8. The molecule also yielded a CC50 in series [3] greater than 13.7 µM. The molecule further showed a pEC50 in series [4] of 6.44.
For the molecule `COc1cc2c(c3oc4ccc(Br)cc4c(=O)c13)[C@@H](OC(=O)C13CCC(C)(C(=O)O1)C3(C)C)[C@@H](OC(=O)C13CCC(C)(C(=O)O1)C3(C)C)C(C)(C)O2` (stereo partly drawn), the selectivity ratio in series [2] is 6.83. Moreover, it took 9.23 µM to reach half-maximal cytotoxicity in series [3] (CC50). In series [4], this molecule showed a pEC50 of 5.83.
The matching figures for `COc1cc2c(c3oc4c(C)cccc4c(=O)c13)[C@@H](OC(=O)C13CCC(C)(C(=O)O1)C3(C)C)[C@@H](OC(=O)C13CCC(C)(C(=O)O1)C3(C)C)C(C)(C)O2` (stereo partly drawn): 2.84, 4.32 µM and 5.82.
The matching figures for `COc1cc2c(c3oc4ccccc4/c(=N\O)c13)[C@@H](OC(=O)C13CCC(C)(C(=O)O1)C3(C)C)[C@@H](OC(=O)C13CCC(C)(C(=O)O1)C3(C)C)C(C)(C)O2` (stereo partly drawn): greater than 118, greater than 13.9 µM and 6.92.
